According to ChEMBL document CHEMBL1134010, “Syntheses and antifungal activities of novel 3-amido bearing pseudomycin analogues” (Bioorg Med Chem Lett, 2001):
In brackets after ≈: the same amount, converted by molar mass. Positions of bridges follow the written chain, without caps; N, C: chain ends. Non-standard residues stand in square brackets, D forms with d. Residues, ends and D or L forms follow the SMILES beside them. Groups on a side chain read outwards from the residue. *: point of attachment. Tetradecanoyl(3R-OH) = CCCCCCCCCCC[C@@H](O)CC(=O)*; Asp(3S-OH) = N[C@H](C(=O)O)[C@H](O)C(=O)O; Thr(4-Cl) = N[C@H](C(=O)O)[C@H](O)CCl; aThr = C[C@H](O)[C@H](N)C(=O)O; dDab = NCC[C@@H](N)C(=O)O; Dab = NCC[C@H](N)C(=O)O; Dhb = C/C=C(\N)C(=O)O; X1 = CCN(CC)CCN*

How the values were obtained:
Aspergillus fumigatus = assay: In vitro minimum inhibitory concentration (MIC) against Aspergillus fumigatus.; type: functional
Outline: (§1)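 Tested against Candida albicans, Cryptococcus neoformans and Aspergillus fumigatus, with PSB as positive control. MIC is taken as the lowest drug concentration giving 90–100% inhibition of visible growth relative to drug-free controls.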

Cryptococcus neoformans = assay: In vitro minimum inhibitory concentration (MIC) against Cryptococcus neoformans.; type: functional; outline: as §1
Candida albicans [1] = assay: In vitro minimum inhibitory concentration (MIC) against Candida albicans.; type: functional; outline: as §1
Candida albicans [2] = assay: In vivo efficacy against murine Candidiasis dosed four times by intraperitoneal administration post-infection using Reed and Muench method.; type: functional; conditions: ip
Outline: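 Systemic candidiasis in mice, with PSB and amphotericin B as positive controls. Analogues were given at 20, 10 and 5 mg/kg, four doses at 0, 4, 24 and 48 post-infection. ED50 is the dose giving 50% survival relative to untreated infected animals, calculated by the Reed and Muench method.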

Mus musculus [3] = assay: Toxicity at a dose of 125 mg/kg in mice; Death; conditions: in vivo
Mus musculus [4] = assay: Toxicity at a dose of 100 mg/kg in mice; Death; conditions: in vivo

Row | SMILES | MIC (Aspergillus fumigatus) [µg/mL] | MIC (Cryptococcus neoformans) [µg/mL] | MIC (Candida albicans [1]) [µg/mL] | ED50 (Candida albicans [2]) [mg/kg] | Toxicity (Mus musculus [3]) | Toxicity (Mus musculus [4])
1 | C/C=C1\NC(=O)[C@H]([C@H](C)O)NC(=O)[C@H](CCN)NC(=O)[C@H](CCCCN)NC(=O)[C@H](CC(=O)NCCCCCCCCCC)NC(=O)[C@@H](CCN)NC(=O)[C@@H](NC(=O)C[C@H](O)CCCCCCCCCCC)COC(=O)[C@H]([C@H](O)CCl)NC(=O)[C@H]([C@H](O)C(=O)O)NC1=O | > 20 | 1.25 (≈ 0.928 µM) | > 20 | > 20 |  | 
2 | C/C=C1\NC(=O)[C@H]([C@H](C)O)NC(=O)[C@H](CCN)NC(=O)[C@H](CCCCN)NC(=O)[C@H](CC(=O)NCCN(CC)CC)NC(=O)[C@@H](CCN)NC(=O)[C@@H](NC(=O)C[C@H](O)CCCCCCCCCCC)COC(=O)[C@H]([C@H](O)CCl)NC(=O)[C@H]([C@H](O)C(=O)O)NC1=O ({Tetradecanoyl(3R-OH)}-S[dDab]D(X1)K[Dab][aThr][Dhb][Asp(3S-OH)][Thr(4-Cl)]; ester 1-C) | 10 (≈ 7.66 µM) | < 0.01 | 10 (≈ 7.66 µM) | 4.9 |  | 
3 | C/C=C1\NC(=O)[C@H]([C@H](C)O)NC(=O)[C@H](CCN)NC(=O)[C@H](CCCCN)NC(=O)[C@H](CC(=O)NCCCCCCCC)NC(=O)[C@@H](CCN)NC(=O)[C@@H](NC(=O)C[C@H](O)CCCCCCCCCCC)COC(=O)[C@H]([C@H](O)CCl)NC(=O)[C@H]([C@H](O)C(=O)O)NC1=O | > 20 | 0.625 (≈ 0.474 µM) | 20 (≈ 15.2 µM) | > 20 |  | 
4 | C/C=C1\NC(=O)[C@H]([C@H](C)O)NC(=O)[C@H](CCN)NC(=O)[C@H](CCCCN)NC(=O)[C@H](CC(=O)NCCCCCCN(C)C)NC(=O)[C@@H](CCN)NC(=O)[C@@H](NC(=O)C[C@H](O)CCCCCCCCCCC)COC(=O)[C@H]([C@H](O)CCl)NC(=O)[C@H]([C@H](O)C(=O)O)NC1=O | 20 (≈ 15 µM) | < 0.01 | 5 (≈ 3.75 µM) | < 5 |  | 
5 | C/C=C1\NC(=O)[C@H]([C@H](C)O)NC(=O)[C@H](CCN)NC(=O)[C@H](CCCCN)NC(=O)[C@H](CC(=O)NCCCCCC)NC(=O)[C@@H](CCN)NC(=O)[C@@H](NC(=O)C[C@H](O)CCCCCCCCCCC)COC(=O)[C@H]([C@H](O)CCl)NC(=O)[C@H]([C@H](O)C(=O)O)NC1=O | > 20 | 0.156 (≈ 0.121 µM) | 5 (≈ 3.87 µM) | > 12 |  | 
6 | C/C=C1\NC(=O)[C@H]([C@H](C)O)NC(=O)[C@H](CCN)NC(=O)[C@H](CCCCN)NC(=O)[C@H](CC(=O)N(C)CCN(C)C)NC(=O)[C@@H](CCN)NC(=O)[C@@H](NC(=O)C[C@H](O)CCCCCCCCCCC)COC(=O)[C@H]([C@H](O)CCl)NC(=O)[C@H]([C@H](O)C(=O)O)NC1=O | 20 (≈ 15.5 µM) | < 0.01 | 5 (≈ 3.87 µM) | 4 |  | 
7 | C/C=C1\NC(=O)[C@H]([C@H](C)O)NC(=O)[C@H](CCN)NC(=O)[C@H](CCCCN)NC(=O)[C@H](CC(=O)NCCCCCCCCC)NC(=O)[C@@H](CCN)NC(=O)[C@@H](NC(=O)C[C@H](O)CCCCCCCCCCC)COC(=O)[C@H]([C@H](O)CCl)NC(=O)[C@H]([C@H](O)C(=O)O)NC1=O | > 20 | 5 (≈ 3.75 µM) | 20 (≈ 15 µM) | > 20 |  | 
8 | C/C=C1\NC(=O)[C@H]([C@H](C)O)NC(=O)[C@H](CCN)NC(=O)[C@H](CCCCN)NC(=O)[C@H](CC(=O)NCCCCCCCN(C)C)NC(=O)[C@@H](CCN)NC(=O)[C@@H](NC(=O)C[C@H](O)CCCCCCCCCCC)COC(=O)[C@H]([C@H](O)CCl)NC(=O)[C@H]([C@H](O)C(=O)O)NC1=O | > 20 | < 0.01 | 10 (≈ 7.42 µM) | < 4 |  | 
9 | C/C=C1\NC(=O)[C@H]([C@H](C)O)NC(=O)[C@H](CCN)NC(=O)[C@H](CCCCN)NC(=O)[C@H](CC(=O)NCCCCN(C)C)NC(=O)[C@@H](CCN)NC(=O)[C@@H](NC(=O)C[C@H](O)CCCCCCCCCCC)COC(=O)[C@H]([C@H](O)CCl)NC(=O)[C@H]([C@H](O)C(=O)O)NC1=O | 5 (≈ 3.83 µM) | < 0.01 | 20 (≈ 15.3 µM) | < 5 |  | 
10 | C/C=C1\NC(=O)[C@H]([C@@H](C)O)NC(=O)[C@H](CCN)NC(=O)[C@H](CCCCN)NC(=O)[C@H](CC(=O)N[C@@H](CCCCN)C(=O)OC)NC(=O)[C@@H](CCN)NC(=O)[C@@H](NC(=O)C[C@H](O)CCCCCCCCCCC)COC(=O)[C@H]([C@H](O)CCl)NC(=O)[C@H]([C@H](O)C(=O)O)NC1=O | > 20 | < 0.01 | 1.25 (≈ 0.926 µM) | < 5 | Death | Death

Second part, led by results:

Row | MIC (Aspergillus fumigatus) [µg/mL] | MIC (Cryptococcus neoformans) [µg/mL] | MIC (Candida albicans [1]) [µg/mL] | SMILES | ED50 (Candida albicans [2]) [mg/kg] | Toxicity (Mus musculus [3]) | Toxicity (Mus musculus [4])
11 | > 20 | < 0.01 | 0.312 (≈ 0.244 µM) | C/C=C1\NC(=O)[C@H]([C@H](C)O)NC(=O)[C@H](CCN)NC(=O)[C@H](CCCCN)NC(=O)[C@H](CC(=O)NCCC(C)C)NC(=O)[C@@H](CCN)NC(=O)[C@@H](NC(=O)C[C@H](O)CCCCCCCCCCC)COC(=O)[C@H]([C@H](O)CCl)NC(=O)[C@H]([C@H](O)C(=O)O)NC1=O | 10.9 |  | 
12 | > 20 | 1.25 (≈ 0.913 µM) | 1.25 (≈ 0.913 µM) | C/C=C1\NC(=O)[C@H]([C@@H](C)O)NC(=O)[C@H](CCN)NC(=O)[C@H](CCCCN)NC(=O)[C@H](CC(=O)N[C@@H](Cc2ccccc2)C(=O)OC)NC(=O)[C@@H](CCN)NC(=O)[C@@H](NC(=O)C[C@H](O)CCCCCCCCCCC)COC(=O)[C@H]([C@H](O)CCl)NC(=O)[C@H]([C@H](O)C(=O)O)NC1=O | > 15 |  | 
13 | > 20 | 0.312 (≈ 0.256 µM) | 5 (≈ 4.1 µM) | C/C=C1\NC(=O)[C@H]([C@H](C)O)NC(=O)[C@H](CCN)NC(=O)[C@H](CCCCN)NC(=O)[C@H](CC(=O)NC)NC(=O)[C@@H](CCN)NC(=O)[C@@H](NC(=O)C[C@H](O)CCCCCCCCCCC)COC(=O)[C@H]([C@H](O)CCl)NC(=O)[C@H]([C@H](O)C(=O)O)NC1=O | 7.4 |  | 
14 | 20 (≈ 16.2 µM) | 0.156 (≈ 0.126 µM) | 0.625 (≈ 0.506 µM) | C/C=C1\NC(=O)[C@H]([C@H](C)O)NC(=O)[C@H](CCN)NC(=O)[C@H](CCCCN)NC(=O)[C@H](CC(=O)NCC)NC(=O)[C@@H](CCN)NC(=O)[C@@H](NC(=O)C[C@H](O)CCCCCCCCCCC)COC(=O)[C@H]([C@H](O)CCl)NC(=O)[C@H]([C@H](O)C(=O)O)NC1=O |  |  | 
15 | 20 (≈ 15.6 µM) | 0.01 (≈ 0.00782 µM) | 1 (≈ 0.782 µM) | C/C=C1\NC(=O)[C@H]([C@H](C)O)NC(=O)[C@H](CCN)NC(=O)[C@H](CCCCN)NC(=O)[C@H](CC(=O)NCC(=O)OC)NC(=O)[C@@H](CCN)NC(=O)[C@@H](NC(=O)C[C@H](O)CCCCCCCCCCC)COC(=O)[C@H]([C@H](O)CCl)NC(=O)[C@H]([C@H](O)C(=O)O)NC1=O ({Tetradecanoyl(3R-OH)}-S[dDab]D([Gly-OMe])K[Dab][aThr][Dhb][Asp(3S-OH)][Thr(4-Cl)]; ester 1-C) | < 5 |  | 
16 | > 20 | < 0.01 | 0.312 (≈ 0.244 µM) | C/C=C1\NC(=O)[C@H]([C@H](C)O)NC(=O)[C@H](CCN)NC(=O)[C@H](CCCCN)NC(=O)[C@H](CC(=O)NCCCCC)NC(=O)[C@@H](CCN)NC(=O)[C@@H](NC(=O)C[C@H](O)CCCCCCCCCCC)COC(=O)[C@H]([C@H](O)CCl)NC(=O)[C@H]([C@H](O)C(=O)O)NC1=O | 8.5 |  | 
17 | 10 (≈ 7.74 µM) | < 0.01 | 10 (≈ 7.74 µM) | C/C=C1\NC(=O)[C@H]([C@H](C)O)NC(=O)[C@H](CCN)NC(=O)[C@H](CCCCN)NC(=O)[C@H](CC(=O)NCCCN(C)C)NC(=O)[C@@H](CCN)NC(=O)[C@@H](NC(=O)C[C@H](O)CCCCCCCCCCC)COC(=O)[C@H]([C@H](O)CCl)NC(=O)[C@H]([C@H](O)C(=O)O)NC1=O | < 5 |  | 
18 | 10 (≈ 8.1 µM) | < 0.01 | 10 (≈ 8.1 µM) | C/C=C1\NC(=O)[C@H]([C@H](C)O)NC(=O)[C@H](CCN)NC(=O)[C@H](CCCCN)NC(=O)[C@H](CC(=O)N(C)C)NC(=O)[C@@H](CCN)NC(=O)[C@@H](NC(=O)C[C@H](O)CCCCCCCCCCC)COC(=O)[C@H]([C@H](O)CCl)NC(=O)[C@H]([C@H](O)C(=O)O)NC1=O | < 4.5 |  | 
19 | > 20 | 0.01 (≈ 0.00726 µM) | 5 (≈ 3.63 µM) | C/C=C1\NC(=O)[C@H]([C@@H](C)O)NC(=O)[C@H](CCN)NC(=O)[C@H](CCCCN)NC(=O)[C@H](CC(=O)N[C@@H](CCCN=C(N)N)C(=O)OC)NC(=O)[C@@H](CCN)NC(=O)[C@@H](NC(=O)C[C@H](O)CCCCCCCCCCC)COC(=O)[C@H]([C@H](O)CCl)NC(=O)[C@H]([C@H](O)C(=O)O)NC1=O | < 5 |  | 
20 | 20 (≈ 15.8 µM) | < 0.01 | 5 (≈ 3.96 µM) | C/C=C1\NC(=O)[C@H]([C@H](C)O)NC(=O)[C@H](CCN)NC(=O)[C@H](CCCCN)NC(=O)[C@H](CC(=O)NCCCC)NC(=O)[C@@H](CCN)NC(=O)[C@@H](NC(=O)C[C@H](O)CCCCCCCCCCC)COC(=O)[C@H]([C@H](O)CCl)NC(=O)[C@H]([C@H](O)C(=O)O)NC1=O | 5.9 |  | 
21 | 20 (≈ 14.7 µM) | < 0.01 | 0.312 (≈ 0.23 µM) | C/C=C1\NC(=O)[C@H]([C@@H](C)O)NC(=O)[C@H](CCN)NC(=O)[C@H](CCCCN)NC(=O)[C@H](CC(=O)N[C@@H](Cc2c[nH]cn2)C(=O)OC)NC(=O)[C@@H](CCN)NC(=O)[C@@H](NC(=O)C[C@H](O)CCCCCCCCCCC)COC(=O)[C@H]([C@H](O)CCl)NC(=O)[C@H]([C@H](O)C(=O)O)NC1=O | < 5 |  | 
